Calls of active or inactive are those of the source. The calls are words filed in the database; no cut-off is given here.
Assays:
[1] = Inhibition of human HH/Gli1-mediated transcriptional activity in tetracycline-treated human HaCaT cells treated after 12 hrs of tetracycline addition by luciferase reporter gene assay; type: cell-based
Outline: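 HaCaT cells carrying a GLI1-driven luciferase construct, seeded at 2 × 10⁵ cells per well; compounds added 12 h after tetracycline induction; luciferase activity and cell viability read at the same time point.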

PANC-1 [2] = test: Cytotoxicity against human PANC1 cells after 24 hrs by FMCA method; type: functional, cell-based; conditions: PANC-1, 24 h
Outline: (§1)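 Cells (PANC1, DU145, C3H10T1/2) exposed to compounds in 0.05% DMSO; viability measured, n = 3; IC50 values derived from concentration–response.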

[3] = Cytotoxicity against mouse C3H10T1/2 cells after 24 hrs by FMCA method; type: functional, cell-based; conditions: C3H 10T1/2, 24 h; outline: as §1
DU-145 = test: Cytotoxicity against human DU145 cells after 24 hrs by FMCA method; type: functional, cell-based; conditions: DU-145, 24 h; outline: as §1
PANC-1 [4] = test: Inhibition of human HH/Gli1-mediated PTCH mRNA expression in human PANC1 cells at 0.7 to 1.4 uM by RT-PCR analysis; type: cell-based
Outline: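 PANC1 cells treated in 0.05% DMSO; Ptch mRNA quantified by RT-PCR with GAPDH as internal control; n = 3.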

PANC-1 [5] = test: Inhibition of human HH/Gli1-mediated expression of PTCH in human PANC1 cells by Western blot analysis; type: cell-based
Outline: (§2)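 PANC1 cells treated, then full, cytosolic and nuclear fractions prepared; GLI1, PTCH and BCL2 protein levels assessed by Western blotting.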

PANC-1 [6] = test: Inhibition of human HH/Gli1-mediated induction of nuclear Gli1 level in human PANC1 cells at 1.6 uM by Western blot analysis; type: cell-based; outline: as §2
PANC-1 [7] = test: Inhibition of human HH/Gli1-mediated expression of BCL-2 in human PANC1 cells by Western blot analysis; type: cell-based; outline: as §2
PANC-1 [8] = test: Inhibition of human HH/Gli1-mediated PTCH mRNA expression in human PANC1 cells transfected with Smo siRNA at 0.7 to 1.4 uM by RT-PCR analysis; type: cell-based
Outline: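 PANC1 cells transfected with Smo siRNA (non-targeting siRNA at same concentration as control), Smo depletion confirmed by Western blot; treated cells then assayed for Ptch mRNA by real-time quantitative RT-PCR.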

[9] = Homo sapiens, HaCaT, 12 h, read-out: IC50

| SMILES | IC50 ([1]; hacat) | IC50 (PANC-1 [2]) [nM] | IC50 [3] [µM] | IC50 [1, 9] [nM] | IC50 (DU-145) [nM] | also measured |
| --- | --- | --- | --- | --- | --- | --- |
| COc1ccc(-c2oc3cc(O)cc(O)c3c(=O)c2O[C@@H]2O[C@@H](C)[C@H](O)[C@@H](O)[C@H]2O)cc1 | Not Active | – | – | – | – | – |
| O=c1c(O[C@@H]2O[C@@H](CO)[C@H](O)[C@H]2O)c(-c2ccc(O)cc2)oc2cc(O)cc(O)c12 [JUGLANIN] | – | 1800 | > 100 | 2000 | 2400 | – |
| CO[C@@H]1[C@@H](O)[C@H](C)O[C@@H](OC[C@@]2(O)CO[C@@H](Oc3c(-c4ccc(O)c(O)c4)oc4cc(O)cc(O)c4c3=O)[C@@H]2O)[C@@H]1O | – | 20000 | > 100 | 19100 | 22000 | – |
| C[C@@H]1O[C@@H](OC[C@H]2O[C@@H](Oc3c(-c4ccc(O)c(O)c4)oc4cc(O)cc(O)c4c3=O)[C@H](O)[C@@H](O)[C@@H]2O)[C@H](O)[C@H](O)[C@H]1O [RUTIN] | Not Active | – | – | – | – | – |
| CC(=O)O[C@H]1[C@H](Oc2c(-c3ccc(O)cc3)oc3cc(O)cc(O)c3c2=O)O[C@@H](C)[C@H](O)[C@H]1O | Not Active | – | – | – | – | – |
| CO[C@@H]1[C@@H](O)[C@H](C)O[C@@H](Oc2c(-c3ccc(O)c(O)c3)oc3cc(O)cc(O)c3c2=O)[C@@H]1O | – | 700 | > 100 | 500 | 800 | inhibition (PANC-1 [4]): Active; inhibition (PANC-1 [5]): Dose-dependent effect; inhibition (PANC-1 [6]): Active; inhibition (PANC-1 [7]): Dose-dependent effect; inhibition (PANC-1 [8]): Active |
| C[C@@H]1O[C@@H](Oc2c(-c3ccc(O)cc3)oc3cc(O)cc(O)c3c2=O)[C@H](O)[C@H](O)[C@H]1O [AFZELIN] | Not Active | – | – | – | – | – |
| C[C@@H]1O[C@@H](Oc2c(-c3ccc(O)c(O)c3)oc3cc(O)cc(O)c3c2=O)[C@H](O)[C@H](O)[C@H]1O [QUERCITRIN] | Not Active | – | – | – | – | – |
